Experimental data from paper PMC3133600 (Journal of the American Chemical Society, 2011).
Where two headings read alike, the source gives them in different places.

What was measured:
[1] = tested on: HIF-1α levels in MCF7 cells; test: Cellular HIF-1α levels; format: cell-based, human; conditions: 24 hours
human JMJD2C(1–420) = molecular target: T1, human JMJD2C(1–420) (Homo sapiens, UniProt Q9H3R0); format: biochemical; conditions: at up to 50 μM, the highest concentration tested
T1 sequence (Q9H3R0 1-420): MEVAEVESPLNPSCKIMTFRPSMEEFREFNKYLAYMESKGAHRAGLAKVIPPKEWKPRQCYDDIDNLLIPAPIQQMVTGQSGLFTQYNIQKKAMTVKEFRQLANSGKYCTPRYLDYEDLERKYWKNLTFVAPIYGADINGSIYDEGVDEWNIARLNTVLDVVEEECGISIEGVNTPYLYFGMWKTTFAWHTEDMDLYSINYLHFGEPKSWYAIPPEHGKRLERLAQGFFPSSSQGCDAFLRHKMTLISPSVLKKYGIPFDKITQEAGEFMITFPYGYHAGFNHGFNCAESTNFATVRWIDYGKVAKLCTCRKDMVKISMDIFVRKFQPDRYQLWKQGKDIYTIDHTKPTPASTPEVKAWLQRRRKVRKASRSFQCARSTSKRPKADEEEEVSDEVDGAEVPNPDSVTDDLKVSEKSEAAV

[2] = molecular target: T2, JMJD2A (H3K9me3 and H3K36me3 demethylase) (Homo sapiens, UniProt O75164); test: JMJD2A enzyme inhibition in vitro; format: biochemical; conditions: at up to 50 μM, the highest concentration tested
T2 sequence (O75164 1-1064): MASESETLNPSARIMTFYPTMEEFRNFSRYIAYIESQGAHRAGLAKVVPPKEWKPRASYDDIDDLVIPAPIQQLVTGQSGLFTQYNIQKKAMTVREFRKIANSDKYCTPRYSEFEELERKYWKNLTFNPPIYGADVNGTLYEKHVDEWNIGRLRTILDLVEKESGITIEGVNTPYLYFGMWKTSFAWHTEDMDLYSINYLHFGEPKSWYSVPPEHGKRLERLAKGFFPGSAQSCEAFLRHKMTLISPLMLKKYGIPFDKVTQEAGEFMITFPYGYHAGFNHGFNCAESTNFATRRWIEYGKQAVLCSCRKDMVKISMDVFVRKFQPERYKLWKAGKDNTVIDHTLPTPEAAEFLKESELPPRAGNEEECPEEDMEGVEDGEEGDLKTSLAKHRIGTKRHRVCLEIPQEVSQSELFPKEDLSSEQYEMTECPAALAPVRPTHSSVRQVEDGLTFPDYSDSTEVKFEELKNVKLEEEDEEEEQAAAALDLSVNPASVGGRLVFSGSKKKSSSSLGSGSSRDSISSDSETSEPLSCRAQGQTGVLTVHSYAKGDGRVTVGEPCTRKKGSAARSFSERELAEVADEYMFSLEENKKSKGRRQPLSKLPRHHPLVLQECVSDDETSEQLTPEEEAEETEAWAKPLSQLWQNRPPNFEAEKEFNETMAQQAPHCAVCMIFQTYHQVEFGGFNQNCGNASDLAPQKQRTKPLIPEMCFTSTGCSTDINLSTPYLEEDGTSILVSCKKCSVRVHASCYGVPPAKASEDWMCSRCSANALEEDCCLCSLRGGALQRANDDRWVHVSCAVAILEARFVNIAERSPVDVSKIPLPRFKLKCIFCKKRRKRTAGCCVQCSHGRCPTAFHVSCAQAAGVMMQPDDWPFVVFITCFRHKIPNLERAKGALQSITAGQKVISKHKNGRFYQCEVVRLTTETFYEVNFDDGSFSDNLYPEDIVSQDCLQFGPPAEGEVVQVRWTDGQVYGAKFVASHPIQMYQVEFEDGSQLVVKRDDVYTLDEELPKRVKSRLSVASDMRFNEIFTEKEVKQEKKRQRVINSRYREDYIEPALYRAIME

[3] = molecular target: FAD-dependent demethylase, LSD1 (Homo sapiens, UniProt O60341); test: LSD1 enzyme inhibition in vitro; format: biochemical; conditions: at up to 50 μM, the highest concentration tested
[4] = tested on: class I or class II HDACs; test: HDAC enzyme inhibition in vitro; format: biochemical; conditions: at up to 50 μM, the highest concentration tested
[5] = tested on: JMJD2C-sensitive oesophageal carcinoma cell line KYSE150; test: KYSE150 growth inhibition assay; format: cell-based; conditions: read-out: GI50, KYSE150 cell growth; treatment for 48 hours
[6] = Stability in KYSE150 cell growth media; format: in vitro ADME; conditions: 37 °C, 48 hours, extraction with 3:1 chloroform:isopropanol
[7] = tested on: H3K4me3 and H3K9me3 levels in KYSE150 cells; format: cell-based
In short: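 KYSE150 cells were immunostained for H3K4me3 and H3K9me3 in a quantitative image-based assay. Image quantification gave half-maximal effective concentrations for each mark.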

[8] = tested on: H3K4me3 and H3K9me3 levels in MCF7 cells; format: cell-based, human
[9] = tested on: JMJD2C(1–420)-GFP fusion protein in HeLa cells; test: H3K9me3 immunostaining in HeLa cells ectopically expressing JMJD2C; format: cell-based, human; conditions: 10 μM, 48 hours
In short: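 HeLa cells were transfected with JMJD2C(1–420)-GFP, then treated with DMSO or 10 μM test compound. After 48 h they were immunostained with anti-H3K9me3 antibody and DAPI nuclear stain. H3K9me3 was compared in GFP-transfected cells.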

[10] = tested on: histone methylation marks in KYSE150 cells; test: Western blotting of histone methylation marks in KYSE150 cells; format: cell-based; conditions: 48 hours
In short: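 KYSE150 cells received DMSO, DFO 150 μM or DMOG 1 mM as positive controls for Fe²⁺/α-ketoglutarate hydroxylase inhibition, or test compound at 5, 10 or 15 μM, for 48 h. Histone methylation marks were assessed by Western blot, with histone levels based on coomassie stain.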

C2C12 cells = test: Myotube formation in C2C12 cells; format: cell-based; conditions: C2C12 cells in differentiation media, 6 days
In short: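 C2C12 cells in differentiation media were given DMSO or test compound at 1, 2 or 4 μM. After 6 days they were immunostained with anti-myosin heavy chain antibody plus DAPI. MHC-positive myotubes were scored from the images.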

[11] = tested on: UTX-targeted genes Myog and CKm in C2C12 cells; test: RT-PCR of UTX-targeted genes during myogenesis; format: cell-based; conditions: differentiating C2C12 myoblast, 1, 2 and 4 μM, 6 days
In short: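 Differentiating C2C12 myoblasts were given DMSO or test compound (1, 2, 4 μM) in differentiation media. mRNA was collected after 6 days, and RT-PCR measured Myog and Ckm.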

[12] = DFO at 150 μM, DMOG at 1 and 2 mM

CC(=O)N(O)CCCCCNC(=O)CCC(=O)N(O)CCCCCNC(=O)CCC(=O)N(O)CCCCCN [DFO, desferoxamine]
cellular HIF-1α levels [1, 12]: significantly increased

COC(=O)CNC(=O)C(=O)OC [DMOG]
cellular HIF-1α levels [1, 12]: significantly increased

COC(=O)/C=C/C(=O)N(O)CCCCNCc1ccc(COC(=O)Nc2cccc3ccccc23)cc1 [Methylstat, methylstat]
inhibition of enzymatic activity of JMJD2C (human JMJD2C(1–420)): does not inhibit | inhibition of enzymatic activity of JMJD2A [2]: does not inhibit | inhibition of enzymatic activity of LSD1 [3]: does not inhibit | inhibition of enzymatic activity of HDACs [4]: does not inhibit | GI50 [5]: ~5.1 µM | recovered unchanged after incubation in cell growth media [6]: 88% | increase of the H3K9me3 mark [7]: 10.8 fold | EC50 ([7]; read-out: EC50 for H3K4me3): 10.3 µM | EC50 ([7]; read-out: EC50 for H3K9me3): 8.6 µM | increase of the H3K9me3 mark [8]: 4.5 fold | EC50 ([8]; read-out: EC50 for H3K4me3): 6.7 µM | EC50 ([8]; read-out: EC50 for H3K9me3): 6.3 µM | cellular HIF-1α levels ([1]; at up to 15 μM, the highest concentration tested): did not affect | reduction of H3K9me3 level by JMJD2C(1–420)-GFP [9]: reversed | methylation of H3K4, H3K9, H3K27 and H3K36 (Western blotting) ([10]; KYSE150 cells, 5, 10 and 15 μM, concentration-dependent): induces hypermethylation | cellular levels of H3K79me3 and H4K20me3 ([10]; KYSE150 cells): induces increased cellular levels | concentration sufficient to prevent the formation of MHC-positive myotubes (C2C12 cells): 2 µM | expression of UTX-targeted genes Myog and CKm (RT-PCR) [11]: loss of expression
